Laboratory results from the array DNA melting data of Ke et al. (doi:10.1101/2024.01.08.574731).

Key:
[1] = melting temperature; fluorescence melt of hairpins on a sequencing array, two-state fit, raised by 9.35 °C to match UV melts; conditions: sodium 0.088 M
Outline: (§1)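 Cy3 fluorescence of library hairpins on a sequenced MiSeq flow cell, with annealed Cy3 and quencher oligos, was imaged in 50 mM Na-HEPES pH 8.0, 25 mM NaCl in 2.5 °C steps up to 60 °C. Signals were normalised to pre-quench Cy3 and to control variants. Melting temperature and folding enthalpy came from bootstrapped two-state fits, inverse-variance combined over four replicates. Fitted temperatures were raised by 9.35 °C to match UV melts.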

[2] = folding enthalpy; higher = less favourable; fluorescence melt of hairpins on a sequencing array, two-state fit; conditions: sodium 0.088 M
Outline: as §1

GCTAGAGGAAACTCCAGC (((.(((....))).))) gave a Tm [1] of 34.8 °C and a folding enthalpy [2] of -22.2 kcal/mol.

With GCGCTAGGAAACTGGTGC ((.(.((....)).).)) the Tm [1] was 44.3 °C and the folding enthalpy [2] was -28.9 kcal/mol.

In the case of GATCATGCGCATGATC ((((((....)))))), the Tm [1] is reported as 57.2 °C and the folding enthalpy [2] is reported as -57.1 kcal/mol.

In the case of CGACGTCGGAAACGATCG (((..(((....)))))), the Tm [1] is reported as 37 °C and the folding enthalpy [2] is reported as -11.2 kcal/mol.

With GAGCACGGAAACGTGTTC ((.((((....)))).)) the Tm [1] was 51.6 °C and the folding enthalpy [2] was -26.2 kcal/mol.

In the case of GACGTAGAAATACGTC ((((((....)))))), the Tm [1] is reported as 55 °C and the folding enthalpy [2] is reported as -38.5 kcal/mol.

Work on GTGAATGGAAACATTTGC (..((((....))))..) yielded a Tm [1] of 31.4 °C and a folding enthalpy [2] of -15.5 kcal/mol.

GGGCAGGGAAACCCGCCC ((((.((....)).)))) showed a Tm [1] of 60 °C and a folding enthalpy [2] of -38.2 kcal/mol.

With GACGGCGAAAGCCCAGTC ((((((....)))..))) the Tm [1] was 41.8 °C and the folding enthalpy [2] was -13.1 kcal/mol.

In the case of GTACCTCGAAAGAGTAC (((.(((....)))))), the Tm [1] is reported as 42.5 °C and the folding enthalpy [2] is reported as -20.8 kcal/mol.

With GCGCGCCGAAAGGCCCGC (((.(((....))).))) the Tm [1] was 68.5 °C and the folding enthalpy [2] was -32.2 kcal/mol.

GTACGGGGAAACTCGTAC (((((.(....).))))) showed a Tm [1] of 50.7 °C and a folding enthalpy [2] of -35.4 kcal/mol.

In the case of CCTTTGAAAAAAGG (((((....))))), the Tm [1] is reported as 39.7 °C and the folding enthalpy [2] is reported as -12.2 kcal/mol.

In the case of GATCATTCAGATGATC ((((((....)))))), the Tm [1] is reported as 46.9 °C and the folding enthalpy [2] is reported as -36.9 kcal/mol.

With GCCTTTGGAAACAGAGGC ((((.((....)).)))) the Tm [1] was 48.2 °C and the folding enthalpy [2] was -31.1 kcal/mol.

GGTTTCCGAAAGGATACC (((.(((....))).))) gave a Tm [1] of 50.5 °C and a folding enthalpy [2] of -36.7 kcal/mol.

Sequence GGGTACGGAAACGTGTCC ((..(((....)))..)) has a Tm [1] of 40.6 °C and a folding enthalpy [2] of -24.8 kcal/mol.

GTCACCGAAAGGTCAGAC ((((((....)))..))) gave a Tm [1] of 32.2 °C and a folding enthalpy [2] of -14.5 kcal/mol.

Work on GCTATGCGAAAGCTTAGC ((((.((....)).)))) yielded a Tm [1] of 60.8 °C and a folding enthalpy [2] of -28.9 kcal/mol.

In the case of GTGATTGGAAACAACCAC (((.(((....))).))), the Tm [1] is reported as 37.5 °C and the folding enthalpy [2] is reported as -31.3 kcal/mol.

GTCCTCGAAAGAGGGGAC ((((((....)))..))) showed a Tm [1] of 43.6 °C and a folding enthalpy [2] of -11.6 kcal/mol.

For GGCAACGAAAGTTATGCC ((((((....)))..))), the Tm [1] was 46.3 °C and the folding enthalpy [2] was -24.2 kcal/mol.

Sequence GCAGGCGAAAGCCGTGC ((((((....))).))) has a Tm [1] of 62.8 °C and a folding enthalpy [2] of -17.1 kcal/mol.

With GTAATGGGAAACCATCAC ((.((((....)))).)) the Tm [1] was 28.8 °C and the folding enthalpy [2] was -17.7 kcal/mol.

CGGCACCGGAAACGGCCG (((..(((....)))))) gave a Tm [1] of 49.2 °C and a folding enthalpy [2] of -29.1 kcal/mol.

In the case of GTGAGACCGAAAGGTCAC (((..(((....)))))), the Tm [1] is reported as 50.4 °C and the folding enthalpy [2] is reported as -16.1 kcal/mol.

Sequence GCGAGGCGAAAGCACCGC (((..((....))..))) has a Tm [1] of 61.8 °C and a folding enthalpy [2] of -22.8 kcal/mol.

In the case of CGGAGTCGGAAACGACCG (((..(((....)))))), the Tm [1] is reported as 41.3 °C and the folding enthalpy [2] is reported as -15.9 kcal/mol.

GGTTTCGAAAGAATCACC ((((((....)))..))) gave a Tm [1] of 26.7 °C and a folding enthalpy [2] of -13 kcal/mol.

Sequence GATCGCAGGTGCGATC ((((((....)))))) has a Tm [1] of 68.4 °C and a folding enthalpy [2] of -39.8 kcal/mol.

With GTTGACGGAAACGCCAAC ((((.((....)).)))) the Tm [1] was 49.6 °C and the folding enthalpy [2] was -39.8 kcal/mol.

GCAATCGAAAGATTATGC ((((((....)))..))) gave a Tm [1] of 32.8 °C and a folding enthalpy [2] of -17.5 kcal/mol.

For GGACTCGAAAGAGAATCC ((((((....)))..))), the Tm [1] was 28.8 °C and the folding enthalpy [2] was -12.6 kcal/mol.

In the case of GTTGGGACGAAAGTCAAC (((..(((....)))))), the Tm [1] is reported as 41.5 °C and the folding enthalpy [2] is reported as -19.6 kcal/mol.

For GATCGGCTTACCGATC ((((((....)))))), the Tm [1] was 57.7 °C and the folding enthalpy [2] was -35.4 kcal/mol.

For GCTCCTGGAAACAGGGGC ((.((((....)))).)), the Tm [1] was 57.4 °C and the folding enthalpy [2] was -39.6 kcal/mol.

GATCACCAATGTGATC ((((((....)))))) gave a Tm [1] of 54.1 °C and a folding enthalpy [2] of -35.3 kcal/mol.

Work on GCATTGCGAAAGCCAGGC ((.(.((....)).).)) yielded a Tm [1] of 38.5 °C and a folding enthalpy [2] of -17.6 kcal/mol.

Work on GCCCCCGAAAGGGTGGC ((((((....))).))) yielded a Tm [1] of 65.9 °C and a folding enthalpy [2] of -21 kcal/mol.

Sequence ATGTAGAAATACAT (((((....))))) has a Tm [1] of 28.2 °C and a folding enthalpy [2] of -7.12 kcal/mol.

GTCTTTGAAAAAAGAC ((((((....)))))) showed a Tm [1] of 48 °C and a folding enthalpy [2] of -31.1 kcal/mol.

For GATCTAAACCTAGATC ((((((....)))))), the Tm [1] was 39.3 °C and the folding enthalpy [2] was -33.8 kcal/mol.

For GCTCTCGAAAGAGCAGC ((((((....))).))), the Tm [1] was 48.2 °C and the folding enthalpy [2] was -15.4 kcal/mol.

With GCACGACGAAAGTCATGC (((.(((....))).))) the Tm [1] was 52.6 °C and the folding enthalpy [2] was -36.5 kcal/mol.

Work on GGGCATGGAAACATACCC (((.(((....))).))) yielded a Tm [1] of 44.1 °C and a folding enthalpy [2] of -31.8 kcal/mol.

GATCTACCTTTAGATC ((((((....)))))) showed a Tm [1] of 38.3 °C and a folding enthalpy [2] of -30.4 kcal/mol.
